From ChEMBL document CHEMBL1140836, “Hybrid angiogenesis inhibitors: synthesis and biological evaluation of bifunctional compounds based on 1-deoxynojirimycin and aryl-1,2,3-triazoles” (Bioorg Med Chem Lett, 2008)
pIC50: −log10 of the molar value. The source made the active and inactive calls. The calls are words filed in the database; no cut-off is given here.

Tests used:
BAEC [1] = test: Antiangiogenesis activity in bovine BAEC cells assessed as inhibition of tube formation on Matrigel at 0.2 mM; type: functional, cell-based; details: Bos taurus
Method in brief: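 BAECs pretreated with compound (0.2 mM) 24 h, harvested, 3 × 10⁴ cells/0.1 ml in RPMI 1640 with 10 ng/mL bFGF plus 0.2 mM compound (controls bFGF only), layered on growth factor–reduced Matrigel polymerized 1 h at 37 °C; 8 h at 37 °C, 5% CO₂. Tubes counted in at least five microscope fields, averaged per field; repeated at least twice.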

Alpha-glucosidase = target: T1, Alpha-glucosidase (Geobacillus stearothermophilus, UniProt P94451); test: (§1) Inhibition of alpha glucosidase from bacillus stearothermophilus
T1 sequence (P94451 whole entry): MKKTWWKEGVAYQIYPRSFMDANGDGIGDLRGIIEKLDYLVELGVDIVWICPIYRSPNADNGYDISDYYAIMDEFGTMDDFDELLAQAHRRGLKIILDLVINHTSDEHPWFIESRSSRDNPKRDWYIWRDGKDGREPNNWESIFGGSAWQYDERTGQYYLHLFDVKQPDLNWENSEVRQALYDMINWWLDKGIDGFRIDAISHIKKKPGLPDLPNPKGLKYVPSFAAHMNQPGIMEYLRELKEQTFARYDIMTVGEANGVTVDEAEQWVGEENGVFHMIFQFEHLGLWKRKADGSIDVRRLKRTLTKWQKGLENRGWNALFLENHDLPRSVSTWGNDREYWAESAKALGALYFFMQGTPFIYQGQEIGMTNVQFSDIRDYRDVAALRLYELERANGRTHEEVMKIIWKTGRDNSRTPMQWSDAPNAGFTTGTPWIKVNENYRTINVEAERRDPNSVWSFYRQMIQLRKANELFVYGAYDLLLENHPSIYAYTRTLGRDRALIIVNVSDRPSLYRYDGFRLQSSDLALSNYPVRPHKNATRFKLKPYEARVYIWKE

[2] = (§2) Growth inhibition of bovine BAEC by MTT assay; type: functional, cell-based; details: Bos taurus
Method in brief: (§3)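 BAECs in RPMI 1640 with 10% heat-inactivated FBS, 3 × 10³ cells/well, seeded overnight, then exposed to compounds (10⁻⁶–10⁻³ M) for 48 h at 37 °C, 5% CO₂. MTT added to 0.5 mg/mL final, 3 h at 37 °C; formazan dissolved in DMSO, absorbance at 570 nm. Quadruplicate wells, experiments repeated at least twice; IC₅₀ determined.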

[3] = target: T2, Alpha-glucosidase (Geobacillus stearothermophilus) (UniProt P94451); test: as §1
T2 sequence (whole entry): T1 sequence (P94451 whole entry)

[4] = target: Methionine aminopeptidase 2 (Homo sapiens) (UniProt P50579); test: Inhibition of MetAP2
Chain of Methionine aminopeptidase 2 (Homo sapiens) (P50579 2-478 limits assumed): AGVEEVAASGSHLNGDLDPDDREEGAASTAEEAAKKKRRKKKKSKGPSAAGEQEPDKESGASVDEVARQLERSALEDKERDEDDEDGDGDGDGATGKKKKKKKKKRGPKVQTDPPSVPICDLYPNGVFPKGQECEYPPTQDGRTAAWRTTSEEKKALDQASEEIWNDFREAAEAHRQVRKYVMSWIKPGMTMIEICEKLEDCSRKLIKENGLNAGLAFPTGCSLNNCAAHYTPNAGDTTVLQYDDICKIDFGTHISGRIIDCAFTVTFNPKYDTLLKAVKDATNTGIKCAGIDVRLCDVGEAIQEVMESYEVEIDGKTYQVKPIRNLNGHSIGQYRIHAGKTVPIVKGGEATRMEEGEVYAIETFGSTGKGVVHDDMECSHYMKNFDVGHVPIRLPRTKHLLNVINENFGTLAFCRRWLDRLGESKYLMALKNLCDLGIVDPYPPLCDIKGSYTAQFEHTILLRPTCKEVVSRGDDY

BAEC [5] = test: as §2; type: functional, cell-based; details: Bos taurus; method in brief: as §3

Row | Structure (SMILES) | pIC50 (Alpha-glucosidase) | Activity [3] | Activity [4] | Activity (BAEC [1]) | pIC50 [2] | Activity (BAEC [5])
1 | OC[C@@H]1[C@@H](O)[C@H](O)[C@@H](O)CN1CCCCCCCCOc1cccc(-c2cnn[nH]2)c1 | 5.94 | – | – | – | 3.98 | –
2 | OC[C@H]1NC[C@H](O)[C@@H](O)[C@@H]1O | – | – | – | – | – | inactive
3 | OC[C@@H]1[C@@H](O)[C@H](O)[C@@H](O)CN1CCCCCCOc1cccc(-c2cnn[nH]2)c1 | 5.62 | – | – | inactive | 3.21 | –

Second part, led by results:

Row | pIC50 (Alpha-glucosidase) | Activity [3] | Activity [4] | Structure (SMILES) | Activity (BAEC [1]) | pIC50 [2] | Activity (BAEC [5])
4 | 5.22 | – | – | OC[C@@H]1[C@@H](O)[C@H](O)[C@@H](O)CN1CCCCOc1cccc(-c2cnn[nH]2)c1 | inactive | 3.10 | –
5 | – | inactive | Active | COc1cccc(-c2cnn[nH]2)c1 | – | 3.46 | –
